Assay results taken from paper PMC10786304 (Proceedings of the National Academy of Sciences of the …, 2024).
Converted amounts (≈) assume the structure as drawn.

Tests used:
[1] = tested on: M. abscessus ATCC 19977 ∆2780c (∆tetV); conditions: ref [7], [17]; cited from earlier work
M. abscessus ATCC 19977 = assay: microbe, parasite or virus in culture; type: cell-based, Mycobacterium abscessus; conditions: Mycobacteroides abscessus, ATCC19977, 120 h, read-out: MIC M. abs
[2] = tested on: M. abscessus ATCC 19977 ∆3508c ∆2780c; assay: MIC, double deletion mutant ∆whiB7 ∆tetV; type: cell-based, Mycobacterium abscessus; conditions: ∆tetV MIC divided by ∆whiB7 ∆tetV MIC
[3] = tested on: M. abscessus ATCC 19977 ∆3508c (∆whiB7); assay: MIC, isogenic deletion mutant ∆whiB7; type: cell-based, Mycobacterium abscessus; conditions: versus wild type
Mab ATCC 19977 = assay: Whole-cell accumulation assay; type: cell-based, Mycobacterium abscessus; conditions: 100 µM compound, 30 min; mean ± SD
In short: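 Mab grown in MHB2 + 0.05% tyloxapol (37 °C, shaking) to OD600 0.5–0.6 was washed in PBS with 0.05% Tween-80 and 5% glucose. The concentrated suspension was incubated with 100 µM compound (1% DMSO) for 30 min at 37 °C, then washed three times; an aliquot was taken for CFU. Pellets were lysed and filtered supernatant quantified by LC-MS/MS. A = C×V/CFU, normalized to 10^10 CFU. Biological triplicate, mean and SD; ANOVA with Dunnett versus SPC.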

[4] = tested on: M. abscessus ATCC 19977 ∆2780c (∆tetV); assay: MIC, isogenic deletion mutant ∆tetV; type: cell-based, Mycobacterium abscessus; conditions: for WT/∆2780c ratio: WT MIC divided by ∆tetV MIC
[5] = tested on: purified M. smegmatis ATCC 19420 ribosomes; assay: Mycobacterial cell-free translation inhibition assay; type: biochemical, Mycobacterium smegmatis; conditions: read-out: IC50 M. smg ribo
[6] = tested on: 2593-resistant spontaneous Mab mutants (Mab ATCC 19977); assay: Selection and MIC testing of 2593-resistant spontaneous Mab mutants; type: cell-based, Mycobacterium abscessus; conditions: cross-resistance test

Structure (SMILES)	increase in SPC susceptibility of Mab Δ2780c deletion mutants [1] [fold]	MIC (M. abscessus ATCC 19977) [µg/mL]	∆2780c/∆3508c ∆2780c ratio [2]	increase in susceptibility against the ΔwhiB7 strain [3]	whole-cell accumulation (Mab ATCC 19977) [nM/10^10 CFU]	WT/∆2780c ratio [4]	increase in susceptibility in the ΔtetV strain ([4]; versus wild type) [fold]	IC50 [5] [nM]	susceptibility of 2593-resistant mutants [6]
CN[C@@H]1[C@H](O)[C@H](NC)[C@H]2O[C@@]3(O)C(=O)C[C@@H](C)O[C@H]3O[C@@H]2[C@H]1O [SPC, spectinomycin]	> 100	256 (≈ 770 µM)	1	eightfold	38.2 ± 9.0	64	64	800 ± 210	
NCC[C@H](O)C(=O)N[C@@H]1C[C@H](N)[C@@H](O[C@H]2O[C@H](CN)[C@@H](O)[C@H](O)[C@H]2O)[C@H](O)[C@H]1O[C@H]1O[C@H](CO)[C@@H](O)[C@H](N)[C@H]1O [AMK, amikacin]			8			1			remained susceptible
